ChEMBL document CHEMBL1156459, “Discovery of a small molecule antagonist of the parathyroid hormone receptor by using an N-terminal parathyroid hormone peptide probe” (Proc Natl Acad Sci U S A, 2007)
Square brackets hold non-standard residues; d marks the D form. Peptide text beside a SMILES is read from it. Nle = CCCC[C@H](N)C(=O)O; Aib = CC(C)(N)C(=O)O

Tests used:
[1] = Effect on Ptpn16 gene expression in rat UMR106 cells after 2 hrs by microarray analysis relative to control; type: functional
How it was run: (§1)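 Rat UMR106 cells grown to confluency in DMEM/10% FBS, then moved to 0.1% FBS medium 24 h before treatment. Peptides (100 nM) were added to the medium for 2 or 8 h. Microarray profiling covered 8,799 reporters, with changes called at P < 0.01. Values are fold-change versus untreated control.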

[2] = Effect on c-fos gene expression in rat UMR106 cells after 8 hrs by microarray analysis relative to control; type: functional; how it was run: as §1
[3] = Effect on c-fos gene expression in rat UMR106 cells after 2 hrs by microarray analysis relative to control; type: functional; how it was run: as §1
[4] = Effect on Ptpn16 gene expression in rat UMR106 cells after 2 hrs by real time PCR method relative to control; type: functional
How it was run: (§2)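 Confluent UMR106 cells were serum-starved (0.1% FBS, 24 h) and then given peptide in the medium for 2 h. Transcripts were quantified by TaqMan real-time RT-PCR, with relative expression levels set from a serial-dilution standard. Expression is reported as change versus untreated control.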

[5] = Effect on c-fos gene expression in rat UMR106 cells after 2 hrs by real time PCR method relative to control; type: functional; how it was run: as §2
[6] = biological target: T1, Parathyroid hormone/parathyroid hormone-related peptide receptor (Homo sapiens, UniProt Q03431); experiment: Activity at human PTH/PTH-related peptide receptor expressed in HEK293 cells assessed as induction of intracellular calcium mobilization; type: functional, cell-based
T1 sequence (Q03431 whole entry): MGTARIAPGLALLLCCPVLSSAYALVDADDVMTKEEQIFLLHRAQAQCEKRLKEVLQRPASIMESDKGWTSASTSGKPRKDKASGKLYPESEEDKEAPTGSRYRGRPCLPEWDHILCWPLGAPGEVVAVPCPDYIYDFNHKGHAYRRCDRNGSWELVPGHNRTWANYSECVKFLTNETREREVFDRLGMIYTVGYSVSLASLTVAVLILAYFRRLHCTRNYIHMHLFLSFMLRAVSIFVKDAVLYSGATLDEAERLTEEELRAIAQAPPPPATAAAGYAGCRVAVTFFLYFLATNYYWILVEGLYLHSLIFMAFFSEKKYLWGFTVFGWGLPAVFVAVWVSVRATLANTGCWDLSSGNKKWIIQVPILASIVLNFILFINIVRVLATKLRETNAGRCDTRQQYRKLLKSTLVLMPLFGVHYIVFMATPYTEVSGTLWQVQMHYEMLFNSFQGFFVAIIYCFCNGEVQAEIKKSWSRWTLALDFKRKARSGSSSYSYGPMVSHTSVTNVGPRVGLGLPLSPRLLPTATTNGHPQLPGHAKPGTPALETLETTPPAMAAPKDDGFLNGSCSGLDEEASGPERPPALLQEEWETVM

[7] = biological target: T1, Parathyroid hormone/parathyroid hormone-related peptide receptor; experiment: Activity at human PTH/PTH-related peptide receptor expressed in HEK293 cells assessed as induction of luciferase activity by CRE-luciferase reporter assay; type: functional, cell-based
[8] = biological target: T2, Parathyroid hormone/parathyroid hormone-related peptide receptor (Rattus norvegicus, UniProt P25961); experiment: Activity at rat PTH/PTH-related peptide receptor expressed in rat UMR106 cells assessed as cAMP formation; type: functional, cell-based
T2 sequence (P25961 whole entry): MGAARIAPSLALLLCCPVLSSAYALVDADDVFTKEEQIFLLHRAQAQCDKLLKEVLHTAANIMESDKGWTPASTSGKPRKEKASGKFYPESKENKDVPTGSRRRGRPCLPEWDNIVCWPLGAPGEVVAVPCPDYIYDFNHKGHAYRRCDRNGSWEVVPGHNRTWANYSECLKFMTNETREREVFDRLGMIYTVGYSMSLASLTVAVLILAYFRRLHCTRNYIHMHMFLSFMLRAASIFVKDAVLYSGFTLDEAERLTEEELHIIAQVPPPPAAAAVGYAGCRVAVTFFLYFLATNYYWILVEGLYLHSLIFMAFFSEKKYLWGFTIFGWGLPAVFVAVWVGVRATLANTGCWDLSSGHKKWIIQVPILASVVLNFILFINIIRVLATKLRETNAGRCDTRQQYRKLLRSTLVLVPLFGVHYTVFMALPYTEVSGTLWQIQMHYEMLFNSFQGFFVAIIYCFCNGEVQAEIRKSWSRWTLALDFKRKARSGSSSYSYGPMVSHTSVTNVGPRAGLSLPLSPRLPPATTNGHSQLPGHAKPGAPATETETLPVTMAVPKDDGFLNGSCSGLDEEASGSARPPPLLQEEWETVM
How it was run: (§3)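 Nonconfluent cells grown at 37°C in DMEM with 10% FBS, refed 12–24 h before assay. Rinsed with warm PBS, detached with prewarmed EDTA (37°C, 5–10 min), spun at 300 × g for 5 min. Resuspended in HBSS/5 mM Hepes/0.1% BSA/0.5 mM IBMX, pH 7.4. cAMP read by AlphaScreen.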

[9] = biological target: T1, Parathyroid hormone/parathyroid hormone-related peptide receptor; experiment: Activity at human PTH/PTH-related peptide receptor expressed in SAOS2 cells assessed as cAMP formation; type: functional, cell-based, SAOS-2; how it was run: as §3
[10] = biological target: T1, Parathyroid hormone/parathyroid hormone-related peptide receptor; experiment: Displacement of [125I]DPC-AJ1951 from PTH/PTH-related peptide receptor expressed in HKRK-B28 cells; type: cell-based
How it was run: (§4)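 Whole HKRK-B28 cells plated at 30,000/well and incubated overnight at 37°C, 5% CO2. Incubated 3 h at room temperature, washed three times, bound radioactivity counted by scintillation.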

[11] = biological target: T1, Parathyroid hormone/parathyroid hormone-related peptide receptor; experiment: Binding affinity to PTH/PTH-related peptide receptor expressed in HKRK-B28 cells; type: cell-based; how it was run: as §4
[12] = Effect on Ptpn16 gene expression in rat UMR106 cells after 8 hrs by microarray analysis relative to control; type: functional; how it was run: as §1
[13] = Effect on IL18 gene expression in rat UMR106 cells after 2 hrs by real time PCR method relative to control; type: functional; how it was run: as §2
[14] = Effect on IL18 gene expression in rat UMR106 cells after 8 hrs by microarray analysis relative to control; type: functional; how it was run: as §1
[15] = Effect on Crem gene expression in rat UMR106 cells after 2 hrs by real time PCR method relative to control; type: functional; how it was run: as §2
[16] = Effect on Crem gene expression in rat UMR106 cells after 2 hrs by microarray analysis relative to control; type: functional; how it was run: as §1
[17] = Effect on Pde4b gene expression in rat UMR106 cells after 2 hrs by real time PCR method relative to control; type: functional; how it was run: as §2
[18] = Effect on Pde4b gene expression in rat UMR106 cells after 2 hrs by microarray analysis relative to control; type: functional; how it was run: as §1
[19] = Effect on Pde4b gene expression in rat UMR106 cells after 8 hrs by microarray analysis relative to control; type: functional; how it was run: as §1
[20] = Effect on Pthr1 gene expression in rat UMR106 cells after 2 hrs by real time PCR method relative to control; type: functional; how it was run: as §2
[21] = Effect on Pthr1 gene expression in rat UMR106 cells after 2 hrs by microarray analysis relative to control; type: functional; how it was run: as §1
[22] = Effect on Pthr1 gene expression in rat UMR106 cells after 8 hrs by microarray analysis relative to control; type: functional; how it was run: as §1
[23] = Effect on Bmp3 gene expression in rat UMR106 cells after 2 hrs by real time PCR method relative to control; type: functional; how it was run: as §2
[24] = Effect on Bmp3 gene expression in rat UMR106 cells after 8 hrs by microarray analysis relative to control; type: functional; how it was run: as §1
[25] = Stimulation of osteoclast-mediated bone resorption in fetal Sprague-Dawley rat radii/ulnae assessed as [45Ca]release measured on day 5; type: functional; conditions: 120 h
How it was run: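 Fetal rat radii/ulnae prelabelled with 45Ca in utero, dissected and cultured. 45Ca released into the culture medium measured as the osteoclast-mediated resorption read-out.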

[26] = Decrease in collagen synthesis in neonatal CD1 mouse calivaria bone assessed as [3H]proline incorporation; type: functional
[27] = Stimulation of cell proliferation in neonatal CD1 mouse calivaria assessed as increase in [3H]thymidine incorporation; type: functional
[28] = Stability in rat plasma assessed as half life; type: ADME, cell-free
How it was run: (§5)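 Peptide incubated at 37°C in rat plasma or rat whole blood; half-life determined.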

[29] = Stability in rat whole blood assessed as half life; type: ADME, tissue-based; how it was run: as §5
[30] = Increase in trabecular bone mineral density in ovariectomized rat at 0.2 mg/kg, sc; type: functional, Trabecula; conditions: route subcutaneous
Rattus norvegicus = experiment: Increase in cAMP level in ovariectomized rat plasma after 30 mins at 1 mg/kg, sc relative to control; type: functional; conditions: route subcutaneous
[31] = biological target: T1, Parathyroid hormone/parathyroid hormone-related peptide receptor; experiment: Displacement of [125I]DPC-AJ1951 from PTH/PTH-related peptide receptor expressed in HKRK-B28 cells in presence of SW106; type: cell-based; how it was run: as §4

EC50 [6]: 26 nM
EC50 [7]: 0.15 nM
EC50 [8]: 1.1 nM
EC50 [9]: 2.2 nM
IC50 [10]: 6.87 nM
Kd [11]: 21.6 nM
EC50 [25]: 30 nM
EC50 [26]: 0.2 nM
half-life [28]: 20 min
half-life [29]: 15 min
IC50 [31]: 55.4 nM
SMILES: CCCC[C@H](NC(=O)[C@H](CC(C)C)NC(=O)[C@H](CCC(N)=O)NC(=O)[C@@H](NC(=O)[C@H](CCC(=O)O)NC(=O)C(C)(C)NC(=O)[C@@H](NC(=O)C(C)(C)N)C(C)C)[C@@H](C)CC)C(=O)N[C@@H](Cc1cnc[nH]1)C(=O)N[C@@H](CCC(N)=O)C(=O)N[C@@H](CCCNC(=N)N)C(=O)N[C@@H](C)C(=O)N[C@@H](CCCCN)C(=O)N[C@@H](Cc1ccc(O)cc1)C(N)=O (H-[Aib]V[Aib]EIQL[Nle]HQRAKY-NH2)
fold change (FC) [1]: 9
fold change (FC) [2]: 11
fold change (FC) [3]: 48
fold change (FC) [4]: 15
fold change (FC) [5]: 66
fold change (FC) [12]: 6
fold change (FC) [13]: 6
fold change (FC) [14]: 18
fold change (FC) [15]: 5
fold change (FC) [16]: 13
fold change (FC) [17]: 4
fold change (FC) [18]: 11
fold change (FC) [19]: 9
fold change (FC) [20]: -2
fold change (FC) [21]: -2
fold change (FC) [22]: 3
fold change (FC) [23]: 14
fold change (FC) [24]: 4
EC50 [27]: 6 nM
Activity [30]: 21%
Activity (Rattus norvegicus): 150%
